Screening results as filed in PubChem BioAssay.
The list is not random: actives were taken first. Their share in the collection is about 2%.
Xi reactivation: X-chromosome reactivation activator. 360,000 compounds, 0.055% hits. activation, % at 7.58 µM. XiGFP mouse fibroblasts, % GFP-positive cells imaging, 3 d; cells co-treated with 5-aza-dC sensitizer; scaled so ellipticine positive control = 100%;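 active = mean normalized replicate activation at least 10% and every replicate at or above 10%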;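 note: 0% = median of on-plate neutral control wells and 100% = ellipticine 6 µM median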
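material = 68-5-11 XiGFP fibroblast line | medium = DMEM plus 5-aza-dC sensitizer | schedule = 3 days compound exposure | benchmarks = positive control ellipticine, 6 µM final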
RAD54 branch: inhibitors of human RAD54 branch migration. Q92698. RAD54 Holliday junction branch migration, FAM/BHQ fluorescence. AID 602329. 360,000 compounds, 0.14% hits. inhibition, % at 10.4 µM;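 active = mean normalized replicate activity at least 40 and at least half of replicates scoring 40 or more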;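 note: 0% = median of neutral control wells and 100% = median of positive control wells; inhibitors cause a drop in the FAM fluorescence signal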
Target sequence (Q92698 whole entry, looked up): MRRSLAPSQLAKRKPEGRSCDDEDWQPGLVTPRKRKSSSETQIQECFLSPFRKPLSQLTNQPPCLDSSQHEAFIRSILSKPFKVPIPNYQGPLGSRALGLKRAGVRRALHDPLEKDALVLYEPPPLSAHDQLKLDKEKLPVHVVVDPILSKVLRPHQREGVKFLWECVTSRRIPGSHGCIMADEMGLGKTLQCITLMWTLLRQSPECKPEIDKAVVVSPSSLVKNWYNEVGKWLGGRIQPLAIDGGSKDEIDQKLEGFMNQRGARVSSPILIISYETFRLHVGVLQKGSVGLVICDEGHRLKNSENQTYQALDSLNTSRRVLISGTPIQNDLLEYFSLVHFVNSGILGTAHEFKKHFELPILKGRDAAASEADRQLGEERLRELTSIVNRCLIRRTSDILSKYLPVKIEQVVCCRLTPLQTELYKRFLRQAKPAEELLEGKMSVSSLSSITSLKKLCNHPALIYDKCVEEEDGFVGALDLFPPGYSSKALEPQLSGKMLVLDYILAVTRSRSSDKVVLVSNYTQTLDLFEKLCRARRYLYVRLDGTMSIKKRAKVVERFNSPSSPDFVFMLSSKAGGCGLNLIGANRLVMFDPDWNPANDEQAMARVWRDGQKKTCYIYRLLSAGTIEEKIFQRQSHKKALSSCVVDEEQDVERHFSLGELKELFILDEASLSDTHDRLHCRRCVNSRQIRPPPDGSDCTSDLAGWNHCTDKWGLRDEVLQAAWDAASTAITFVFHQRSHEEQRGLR
Ecoli rRNA inh: selective bacterial rRNA inhibition in E. coli. E. coli WT GFP vs humanized-ribosome RFP mutants, fluorescence, 24 h; stronger effect = lower value; DMSO median 0, no signal -100. GFP signal change (wild-type ribosome), % (no concentration beside the values). 350,000 compounds, 1.6% hits;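 active = significant combined selectivity score with lowered wild-type GFP, culture density cut under 30%, mutant RFP and density less affected; inactive = any of these conditions unmet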
RAD52 anneal inh: RAD52 (human) annealing inhibition | P43351 | recombinant RAD52 DNA annealing, FRET fluorescence | inhibition, % at 18.7 µM | 360,000 compounds, 0.46% hits;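 active = every replicate showing at least 50% inhibition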
E-selectin induc: induces E-selectin expression in human endothelial cells. activation, % at 7.58 µM. P16581. AID 686992. 260,000 compounds, 0.37% hits. HUVEC E-selectin immunofluorescence imaging; normalized: neutral wells 0, TNF-alpha wells 100;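 active = mean E-selectin-positive cell signal at least 10% of the positive control, reached in at least 60% of replicates, without over 20% cell loss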
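Test system: HUVEC | Signal: Immunofluorescence imaging | Read-out: Percent E-selectin-positive cells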
PglD inh: PglD (C. jejuni) enzyme inhibition | purified PglD enzyme, DTNB colorimetric CoA detection | inhibition, % at 12.5 µM | 360,000 compounds, 0.098% hits | AID 602405; in the data active = inhibition above about 16%, passing the limit was not always enough
* = called active by the depositor; . = no result given.

SMILES | Xi reactivation | RAD54 branch | Ecoli rRNA inh | RAD52 anneal inh | E-selectin induc | PglD inh
COc1ccc(Cl)cc1-n1c(=S)sc2c(=O)[nH]c(SCC(=O)C(C)(C)C)nc21 | 0 | -5 | -24* | -11 | 0 | -1
CCOC(=O)C1CCN(C(=O)c2cc3c(=O)n4cccc(C)c4nc3s2)CC1 | 0 | -3 | -19* | -6 | . | 0
C[C@H]1CN([C@@H](C)CO)C(=O)c2cccc(NC(=O)c3ccc(-c4nccs4)cc3)c2O[C@@H]1CN(C)Cc1ccc(Cl)c(Cl)c1 | -1 | 1 | -1 | 13 | 304* | -1
CCN(CC)CCOC(=O)/C=C/c1ccccc1 | 0 | . | 9 | 9 | . | .
Cc1ccc(C2CC(=O)C=C(NCc3ccccc3)C2)cc1 (stereo unspecified) | 0 | 7 | -32* | -14 | 0 | 1
S=c1[nH]cnc2scc(-c3ccc(Cl)cc3)c12 | 0 | -10 | -51* | -18 | 0 | -7
COc1cc(-c2nc3cnccn3c2Nc2ccc(C)cc2)ccc1O | . | 1 | -41* | -24 | . | 0
O=C(OCc1ccccc1)c1ccc(NCc2cc(O)ccc2O)cc1 | 0 | . | -36* | -15 | -1 | .
O=C1Nc2ccccc2C1Cc1ccc(OC(F)(F)F)cc1 (stereo unspecified) | 0 | . | -12 | -21 | 0 | .
CC1=NN(c2nc(N)nc(/C(C#N)=C/c3ccc([N+](=O)[O-])o3)n2)C(C)(C)C1 | 73* | . | 21 | -26 | 1 | .
C[C@@H]1CCCCO[C@H](CN(C)C(=O)Cc2ccccc2)[C@@H](C)CN([C@@H](C)CO)C(=O)c2cc(NC(=O)C3CCCCC3)ccc2O1 | 0 | 0 | -4 | . | 0 | 4
C[C@@H]1CN([C@@H](C)CO)S(=O)(=O)c2ccc(-c3ccccc3)cc2O[C@@H]1CN(C)Cc1cccc(F)c1 | -1 | -19 | -2 | 17 | 0 | 2
COc1ccc(S(=O)(=O)N(C)C[C@@H]2Oc3ccc(NC(=O)Nc4ccccc4)cc3CC(=O)N([C@@H](C)CO)C[C@@H]2C)cc1 | 0 | 72* | -4 | 0 | 0 | 3
CCCNC(=O)N[C@@H]1C=C[C@H](CC(=O)NC2CCC2)O[C@@H]1CO | 0 | 1 | 1 | 9 | 0 | -3
O=C(c1ccncc1)N1CC(=O)N2[C@H](CO)[C@H](c3ccc(-c4cccnc4)cc3)[C@H]2C1 | 0 | . | 5 | -12 | 0 | .
CCOc1ccc(NC(=O)CN(C)C(=O)c2sc3ccccc3c2Cl)cc1OCC | 0 | -3 | -29* | -11 | 0 | -2
Cc1ccc(C(=O)Nc2ccc(N3CCCC3)cc2)c(C)c1 | 0 | . | -36* | 5 | 3 | .
c1ccc(CSc2ncnc3sccc23)cc1 | 0 | -4 | -27* | -12 | . | -3
COc1ccc(NC(=O)CN(C)C(=O)c2c(-c3ccccc3Cl)noc2C)cc1 | 0 | . | -2 | -1 | -2 | .
FC(F)(F)c1cnc(-c2cnc3c(-c4ccc(Cl)cc4)cnn3c2)c(Cl)c1 | . | -6 | . | . | . | 0
CN(C)CC(=O)N[C@@H]1CC[C@H](CC(=O)NCc2ccc(Cl)cc2)O[C@@H]1CO | 1 | -5 | -2 | 11 | 0 | 11
CCCC/C(O)=C1\C(=O)CCCC1=NCCc1c(C)[nH]c2ccccc12 | 0 | . | -23* | -9 | . | .
CCC(=O)Nc1ccc2c(c1)C(=O)N(C)C[C@H](OC)[C@H](C)CN(CC1CCOCC1)[C@@H](C)CO2 | 0 | 7 | 2 | . | 2 | 3
CNC(=O)C[C@@H]1CC[C@H]2[C@@H](COc3ccc(NC(=O)c4cc(C)on4)cc3C(=O)N2C)O1 | 0 | -10 | 0 | . | 0 | 5
Cc1nn(C)cc1NC(=O)C[C@H]1CC[C@@H]2[C@H](COc3ccc(NC(=O)NC(C)C)cc3C(=O)N2C)O1 | 0 | -2 | 1 | 11 | 0 | 1
SMILES | Xi reactivation | RAD54 branch | Ecoli rRNA inh | RAD52 anneal inh | E-selectin induc | PglD inh
O=C(C1=C(Nc2ccccc2)c2ccccc2S(=O)(=O)N1)c1ccccc1 | 0 | . | -19* | -78 | . | .
O=C(O)C1=C[C@@H](c2ccc3c(c2)Cc2ccccc2-3)C[C@@H](OCCCCO)O1 | . | 1 | . | -27 | . | -8
CC(C)c1ccc2c(c1)C(N1CCN(C)CC1)Cc1cccnc1S2 (stereo unspecified) | 0 | . | -22* | 9 | 0 | .
C[C@@H]1CN([C@H](C)CO)C(=O)c2cc(NC(=O)Cc3ccccc3)ccc2O[C@@H](C)CCCCO[C@@H]1CN(C)S(=O)(=O)c1ccc(F)cc1 | 0 | 1 | 2 | . | 0 | 1
C/C(=N\Nc1nc2ccccc2[nH]1)c1ccc2c(c1)OCCO2 | 0 | . | -48* | -2 | . | .
O=C(CN1CCN(Cc2ccc(Cl)cc2)CC1)N/N=C/C=C/c1ccccc1[N+](=O)[O-] | 0 | . | -42* | -4 | 0 | .
CCOC(=O)CCSc1nc(N2CCOCC2)c2c(c1C#N)CC(C)(C)OC2 | 0 | . | 6 | -12 | 0 | .
COc1ccc2[nH]cc(CCNC(=O)C3CC(=O)N(c4ccc(Cl)cc4)C3)c2c1 (stereo unspecified) | 0 | -3 | -24* | -14 | . | -9
O=C(NCCN1CCOCC1)c1ccc(/C=C2\Sc3ccccc3N(Cc3ccccc3F)C2=O)cc1 | 0 | -1 | -16 | -14 | . | 1
Cc1ccccc1-c1cnc2c(c1)C(=O)N([C@H](C)CO)C[C@@H](C)[C@@H](CN(C)Cc1cccnc1)O2 | 0 | 8 | 0 | -11 | 0 | 1
COCCNC(=O)c1ccc(-c2cn[nH]c2)c2ccoc12 | 0 | 0 | 14 | -4 | 0 | 2
Fc1ccc(-n2cc(CNCCc3cccnc3)c(-c3ccccc3Cl)n2)cc1 | 0 | . | -40* | -83 | -4 | .
O=C(NCCCNC(=O)c1cnccn1)c1ccc(Cl)cc1 | 0 | -2 | 4 | -2 | 0 | 2
COc1ccc(C#Cc2ccc3c(c2)[C@H]2[C@H](CCN2S(=O)(=O)c2ccc(OC)cc2)[C@H](CO)N3C)cc1 | 0 | 5 | 2 | -14 | 0 | 0
Cc1cc(C(=O)Nc2cccc3c2O[C@@H](CN(C)C(=O)NC2CCCCC2)[C@@H](C)CN([C@@H](C)CO)C3=O)n(C)n1 | -1 | -2 | -9 | 6 | -13 | 15
Cc1cccc(NC(=O)C2CCCCN2S(=O)(=O)c2ccccc2)c1C (stereo unspecified) | 0 | -19 | -11 | -7 | 0 | .
N#C/C(=N\Nc1ccc(Cl)cc1)C(N)=S | 0 | -12 | -52 | -8 | 72* | -5
